Measurements taken from ChEMBL document CHEMBL1122328, “Hypolipidemic activity of phthalimide derivatives. 2. N-phenylphthalimide and derivatives” (1983).

What was measured:
Type in all cases: functional
Mus musculus [1] = assay: Effect on cholesterol from CF1 male mice after 16 days at a dose of 40 (mg/kg/day)
Outline: (§1)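 CF1 male mice dosed ip for 16 days at 10–60 (mg/kg)/day; liver taken and 10% homogenate made in 0.25 M sucrose + 0.001 M EDTA; aliquot extracted by Folch and Bligh–Dyer methods, mg lipid weighed, cholesterol measured by Liebermann–Burchard method; n = 6; % of 1% CMC control.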

Mus musculus [2] = assay: Effect on mg of lipid from CF1 male mice after 16 days at a dose of 10 (mg/kg/day); outline: as §1
Mus musculus [3] = assay: Effect on neutral lipids from CF1 male mice after 16 days at a dose of 10 (mg/kg/day)
Outline: (§2)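 Dosing was ip in CF₁ male mice (~25 g) for 16 days, with compound suspended in 1% carboxymethylcellulose. Liver was then taken and homogenised to 10% in 0.25 M sucrose with 0.001 M EDTA. Lipid was extracted from a 2 mL aliquot by the Folch and Bligh–Dyer methods and total mg of lipid was weighed. Cholesterol (Liebermann–Burchard), triglycerides (kit), neutral lipids and phospholipids were then measured; N = 6; reported as % of vehicle control.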

Mus musculus [4] = assay: In vitro effect on CF1 male mouse on Lipid content after 16 days at a dose of 60 (mg/kg)/day
Mus musculus [5] = species: Mus musculus; assay: In vitro effect on CF1 male mouse on Mitochondrial citrate exchange
Outline: (§3)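 In vitro test on 10% CF₁ male mouse liver homogenate (0.25 M sucrose, 0.001 M EDTA) with 2.5 μmol test drug. Assays: acetyl-CoA synthetase and citrate lyase as hydroxamate at 540 nm, 30 min, 37 °C; citrate exchange from [¹⁴C]citrate-loaded mitochondria after 10 min with drug; side-chain oxidation by ¹⁴CO₂ from [26-¹⁴C]cholesterol, 18 h, 37 °C; acetyl-CoA carboxylase by [¹⁴C]bicarbonate fixation after 30 min polymerization then 30 min at 37 °C.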

Mus musculus [6] = assay: In vitro effect on CF1 male mouse on acyltransferase after 16 days at a dose of 60 (mg/kg)/day
Outline: (§4)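 In vivo enzyme study. CF₁ male mice were dosed ip for 16 days in 1% CMC, and liver was homogenised to 10% in 0.25 M sucrose with 0.001 M EDTA. Enzymes assayed: acetyl-CoA synthetase as hydroxamate at 540 nm after 30 min at 37 °C; HMG CoA reductase with [1-¹⁴C]acetate in 9000g supernatant for 60 min at 37 °C; fatty acid synthetase with [2-¹⁴C]malonyl-CoA; acyltransferase with [³H]glycerol 3-phosphate and microsomes for 10 min; phosphatidate phosphohydrolase as released phosphate at 820 nm after 30 min. N = 6; reported as % control.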

Mus musculus [7] = assay: Effect on phospholipids from CF1 male mice after 16 days at a dose of 60 (mg/kg/day); outline: as §2
Mus musculus [8] = assay: Effect on triglycerides from CF1 male mice after 16 days at a dose of 20 (mg/kg/day); outline: as §2
Mus musculus [9] = assay: Effect on triglycerides from CF1 male mice after 16 days at a dose of 40 (mg/kg/day); outline: as §2
Mus musculus [10] = assay: Effect on Serum cholesterol levels on CF1 male mice at a dose of 12.5 (mg/kg)/day after 9 days
Outline: (§5)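 CF1 male mice (~25 g), drug suspended in 1% carboxymethylcellulose in water, given ip daily for 16 days; n = 6; vehicle control. Tail-vein blood on days 9 and 16, serum cholesterol by modified Liebermann–Burchard reaction; day-14 serum triglyceride by commercial kit; expressed as % control.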

Mus musculus [11] = assay: Effect on Serum cholesterol levels on CF1 male mice at a dose of 20 (mg/kg)/day after 9 days; outline: as §5
Mus musculus [12] = assay: Effect on Serum cholesterol levels on CF1 male mice at a dose of 25 (mg/kg)/day after 9 days; outline: as §5
Mus musculus [13] = species: Mus musculus; assay: Effect on Serum cholesterol levels on Hyperlipidemic induced mice After 2-week diet
Outline: (§6)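 Mice fed atherogenic diet for 2 weeks to raise serum lipids, then given drug at 20 (mg/kg)/day ip for a further 2 weeks; serum cholesterol and triglyceride measured after the diet and after 14 days dosing; n = 6; compared with 1% CMC and diet-only controls; % control.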

Mus musculus [14] = assay: Effect on Serum triglceride levels on CF1 male mice at a dose of 12.5 (mg/kg)/day after 14 days; outline: as §5
Mus musculus [15] = assay: Effect on Serum triglceride levels on CF1 male mice at a dose of 25 (mg/kg)/day after 14 days; outline: as §5
Mus musculus [16] = species: Mus musculus; assay: Effect on Serum triglceride levels on Hyperlipidemic induced mice After 2-week diet; outline: as §6
Mus musculus [17] = assay: Effect on Serum triglyceride levels on CF1 male mice at a dose of 20 (mg/kg)/day after 14 days; outline: as §5
Mus musculus [18] = assay: In vitro effect on CF1 male mouse on Ac-CoA synthetase after 16 days at a dose of 60 (mg/kg)/day; outline: as §4
Mus musculus [19] = assay: In vitro effect on CF1 male mouse on Fatty acid synthetase after 16 days at a dose of 60 (mg/kg)/day; outline: as §4
Mus musculus [20] = assay: In vitro effect on CF1 male mouse on HMGCoA reductase after 16 days at a dose of 40 (mg/kg)/day; outline: as §4
Mus musculus [21] = species: Mus musculus; assay: In vitro effect on CF1 male mouse on Ac-CoA carboxylase; outline: as §3
Mus musculus [22] = assay: In vitro effect on CF1 male mouse on Ac-CoA synthetase after 16 days at a dose of 10 (mg/kg)/day; settings: in the assay text read “In vivo” for “In vitro”; outline: as §4
Rattus norvegicus [23] = assay: Effect on low density cholesterol Holtzman rats after 14 days administration
Outline: (§7)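 Holtzman male rats (~400 g) given drug at 20 (mg/kg)/day for 14 days; on day 14 blood taken from the abdominal aorta and serum separated by centrifugation at 3500 rpm; lipid and protein content of the lipoprotein fractions measured.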

Rattus norvegicus [24] = assay: Effect on very low density Protein Holtzman rats after 14 days administration
Outline: (§8)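 Holtzman male rats (~400 g) received drug at 20 (mg/kg)/day for 14 days. On day 14, blood was collected from the abdominal aorta and serum was separated by centrifugation at 3500 rpm. Lipid content of the lipoprotein fractions was then determined.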

Rattus norvegicus [25] = assay: Effect on very low density cholesterol Holtzman rats after 14 days administration; outline: as §8
Rattus norvegicus [26] = assay: Effect on very low density neutral lipids Holtzman rats after 14 days administration; outline: as §8
Rattus norvegicus [27] = assay: Effect on Chylomicrons of Protein Holtzman rats after 14 days administration; outline: as §7
Rattus norvegicus [28] = assay: Effect on Serum cholesterol levels on Holtzman rats at a dose of 10 (mg/kg)/day after 16 days
Outline: (§9)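 Holtzman male rats (~200 g) dosed orally by intubation needle daily for 16 days, drug suspended in 1% carboxymethylcellulose; n = 6; vehicle control. Tail-vein serum cholesterol on days 9 and 16 by modified Liebermann–Burchard reaction; day-14 serum triglyceride by commercial kit; % control.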

Rattus norvegicus [29] = assay: Effect on Serum cholesterol levels on Holtzman rats at a dose of 10 (mg/kg)/day after 9 days; outline: as §9
Rattus norvegicus [30] = assay: Effect on Serum cholesterol levels on Holtzman rats at a dose of 20 (mg/kg)/day after 9 days; outline: as §9
Rattus norvegicus [31] = assay: Effect on Serum cholesterol levels on Holtzman rats at a dose of 30 (mg/kg)/day after 16 days; outline: as §9
Rattus norvegicus [32] = assay: Effect on cholesterol chylomicrons Holtzman rats after 14 days administration; outline: as §7
Rattus norvegicus [33] = assay: Effect on low density Phospholipids Holtzman rats after 14 days administration; outline: as §7

CC(=O)c1ccccc1N1C(=O)c2ccccc2C1=O
Control (Mus musculus [1]): 71% | Control (Mus musculus [2]): 84% | Control (Mus musculus [3]): 36% | Control (Mus musculus [4]): 80% | Control (Mus musculus [5]): 76% | Control (Mus musculus [6]): 45% | Control (Mus musculus [7]): 86% | Control (Mus musculus [8]): 91% | Control (Mus musculus [9]): 91% | Control (Mus musculus [10]): 83% | Control (Mus musculus [11]): 89% | Control (Mus musculus [12]): 74% | Control (Mus musculus [13]): 289% | Control (Mus musculus [14]): 56% | Control (Mus musculus [15]): 61% | Control (Mus musculus [16]): 131% | Control (Mus musculus [17]): 56% | Control (Mus musculus [18]): 86% | Control (Mus musculus [19]): 100% | Control (Mus musculus [20]): 84% | Control (Mus musculus [21]): 35% | Control (Mus musculus [22]): 53% | Control (Rattus norvegicus [23]): 57% | Control (Rattus norvegicus [24]): 66% | Control (Rattus norvegicus [25]): 85% | Control (Rattus norvegicus [26]): 81% | Control (Rattus norvegicus [27]): 91% | Control (Rattus norvegicus [28]): 54% | Control (Rattus norvegicus [29]): 66% | Control (Rattus norvegicus [30]): 76% | Control (Rattus norvegicus [31]): 64% | Control (Rattus norvegicus [32]): 64% | Control (Rattus norvegicus [33]): 87%
